Measured values: ChEMBL document CHEMBL4680106, “Rational Design of Dimeric Lysine N-Alkylamides as Potent and Broad-Spectrum Antibacterial Agents” (J Med Chem, 2018)
In brackets after ≈: the same amount, converted by molar mass. Activity calls are given as the source filed them. No cut-off for these calls is given here.

Experiments:
Escherichia coli [1] = experiment: Antimicrobial activity against Escherichia coli ATCC 25922 assessed as inhibition of bacterial growth by broth microdilution method; format: functional
[2] = Induction of hemolysis in human RBC incubated for 1 hr; format: cell-based, Erythrocyte; conditions: human red blood cells (erythrocytes)
Summary of the method: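 Human RBCs pelleted at 3000 rpm for 10 min and made 5% v/v in 1x PBS, mixed 1:1 with compound at several concentrations, 37 °C for 1 h. Spun at 3500 rpm for 10 min; diluted supernatant read at 540 nm. Hemolysis % referenced to 2% Triton X-100 (100%) and PBS (0%). Three repeats, duplicates each.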

Enterococcus faecalis = experiment: Antimicrobial activity against vancomycin-resistant Enterococcus faecalis assessed as inhibition of bacterial growth by broth microdilution method; format: functional
Summary of the method: (§1)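 Broth microdilution following a previously reported procedure. MIC was taken as the lowest concentration with no turbidity, meaning complete growth inhibition over the incubation period.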

Pseudomonas aeruginosa = experiment: Antimicrobial activity against Pseudomonas aeruginosa ATCC 27853 assessed as inhibition of bacterial growth by broth microdilution method; format: functional
[3] = test system: Staphylococcus epidermidis; experiment: Antimicrobial activity against methicillin-resistant Staphylococcus epidermidis RP62A assessed as inhibition of bacterial growth by broth microdilution method; format: functional; summary of the method: as §1
Staphylococcus aureus [4] = experiment: Antimicrobial activity against methicillin-resistant Staphylococcus aureus ATCC 33591 assessed as inhibition of bacterial growth by broth microdilution method; format: functional; summary of the method: as §1
Escherichia coli [5] = experiment: Inhibition of biofilm formation in Escherichia coli ATCC 25922 at 3 ug/ml incubated overnight by crystal violet staining based method; format: functional
Summary of the method: (§2)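 Overnight-grown (12 h) bacteria diluted 1:100 into 10% MHII broth and incubated with compound overnight at 37 °C. OD600 recorded, then biomass by crystal violet, expressed as CV OD/growth OD and normalized to untreated control. Triplicate, mean ± STDEV.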

Cell membrane [6] = experiment: Induction of membrane depolarization in methicillin-resistant Staphylococcus aureus ATCC 33591 assessed as induction of membrane potential loss at 5 ug/ml incubated for 30 mins by DiSC3(5) dye based bacterial membrane depolarization assay; conditions: dose 5.0 µg/ml
Summary of the method: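 Mid-log MRSA were washed and resuspended at 10^8 CFU/mL in a 1:1:1 mix of 5 mM glucose, 5 mM HEPES and 100 mM KCl, with 2 µM DiSC3(5). Fluorescence (ex 622/em 670 nm) was read at room temperature until it reached its minimum after about 20 min. Compound was then added and the fluorescence rise recorded. Untreated negative control. Three runs in duplicate.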

Escherichia coli [7] = experiment: Inhibition of biofilm formation in Escherichia coli ATCC 25922 at 1.5 ug/ml incubated overnight by crystal violet staining based method; format: functional; summary of the method: as §2
Cell membrane [8] = experiment: Induction of cell membrane disruption in Escherichia coli ATCC 25922 at 2 times MIC incubated for 2 hrs by DAPI and PI staining based optical microscopy
Summary of the method: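 Cells grown to ~2 × 10^6 cells, exposed 2 h, pelleted at 3000g for 15 min and PBS-washed. Stained with PI (5 µg/mL) then DAPI (10 µg/mL in water), each 15 min in the dark at 0 °C, then PBS-washed. Untreated controls handled identically. Imaged by 100x oil-immersion light microscopy; three repeats, duplicates each.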

Staphylococcus aureus [9] = experiment: Bactericidal activity against methicillin-resistant Staphylococcus aureus ATCC 33591 assessed as bacterial killing by measuring reduction in bacterial colony count at 16 to 32 x MIC measured within 10 mins by time-kill kinetics method; conditions: dose 16-32 x MIC; time min <=10
Staphylococcus aureus [10] = experiment: Bactericidal activity against methicillin-resistant Staphylococcus aureus ATCC 33591 assessed as bacterial killing at 6.25 to 12.5 ug/ml incubated for 2 hrs by time-kill kinetics method; format: functional, organism-based; conditions: dose 6.25-12.5 µg/ml
Summary of the method: (§3)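 MRSA were grown in tryptic soy broth to 10^6 CFU/mL and exposed to compound at multiples of MIC, sampled for up to 2 h. Aliquots were diluted 10^2–10^4-fold and plated on TSB agar, incubated 24 h at 37 °C, and colonies counted. Run three times.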

Escherichia coli [11] = experiment: Antimicrobial activity against Escherichia coli ATCC 25922 grown under presence of test compound at 1/2 MIC assessed as inhibition of bacterial growth measured after 14 passages by broth microdilution method relative to wild type; format: functional, organism-based
Summary of the method: (§4)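 Initial MIC by the standard broth microdilution procedure. Bacteria from the 1/2 MIC wells were made into a suspension of about 10^6 CFU/mL, incubated with compound at 37 °C for 24 h, and the MIC was measured again. This was repeated daily for 14 passages.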

Staphylococcus aureus [12] = experiment: Antimicrobial activity against methicillin-resistant Staphylococcus aureus ATCC 33591 grown under presence of test compound at 1/2 MIC assessed as inhibition of bacterial growth measured after 14 passages by broth microdilution method relative to wild type; format: functional; summary of the method: as §4
Cell membrane [13] = experiment: Induction of cell membrane disruption in methicillin-resistant Staphylococcus aureus ATCC 33591 at 2 times MIC incubated for 2 hrs by DAPI and PI staining based optical microscopy
Summary of the method: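 Bacteria at about 2 × 10^6 cells were treated at 2 × MIC for 2 h, then centrifuged and washed in PBS. They were stained with PI (5 µg/mL) and then DAPI (10 µg/mL), each for 15 min in the dark at 0 °C. Imaged by oil-immersion light microscopy at 100×. Untreated controls were processed identically. Three runs in duplicate.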

Cell membrane [14] = experiment: Induction of cell membrane integrity loss in methicillin-resistant Staphylococcus aureus ATCC 33591 at 5 ug/ml incubated for 2 hrs by TEM analysis; conditions: dose 5.0 µg/ml
Staphylococcus aureus [15] = experiment: Bactericidal activity against methicillin-resistant Staphylococcus aureus ATCC 33591 assessed as bacterial killing by measuring reduction in bacterial colony count at 64 times MIC incubated for 2 hrs by time-kill kinetics method; format: functional, organism-based; summary of the method: as §3

| Structure (SMILES) | MIC (Escherichia coli [1]) | HC50 at 1 h [2] [µg/mL] | MIC (Enterococcus faecalis) | MIC (Pseudomonas aeruginosa) | MIC [3] | MIC (Staphylococcus aureus [4]) | also measured |
| --- | --- | --- | --- | --- | --- | --- | --- |
| CCCCCCCCNC(=O)[C@H](CCCCN)NC(=O)c1ccc(C(=O)N[C@@H](CCCCN)C(=O)NCCCCCCCC)cc1 | 0.75 µg/mL (≈ 1.16 µM) | > 250 | inactive | 3 µg/mL (≈ 4.65 µM) | 3 µg/mL (≈ 4.65 µM) | 1.5 µg/mL (≈ 2.33 µM) | – |
| CCCCCCCCCNC(=O)[C@H](CCCCN)NC(=O)c1ccc(C(=O)N[C@@H](CCCCN)C(=O)NCCCCCCCCC)cc1 | 0.75 µg/mL (≈ 1.11 µM) | 180 | 3 µg/mL (≈ 4.46 µM) | 3 µg/mL (≈ 4.46 µM) | 1.5 µg/mL (≈ 2.23 µM) | 0.75 µg/mL (≈ 1.11 µM) | inhibition at 3 µg/mL (Escherichia coli [5]): 70%; Activity (Cell membrane [6]): Active; inhibition at 1.5 µg/mL (Escherichia coli [7]): 50%; Activity (Cell membrane [8]): Active; Activity (Staphylococcus aureus [9]): 3.74 log10CFU/ml; Activity (Staphylococcus aureus [10]): inactive; Activity (Escherichia coli [11]): Active; Activity (Staphylococcus aureus [12]): Active; Activity (Cell membrane [13]): Active; Activity (Cell membrane [14]): Active |
| CCn1cc(C(=O)O)c(=O)c2cc(F)c(N3CCNCC3)cc21 [NORFLOXACIN] | – | – | – | – | – | – | Activity (Staphylococcus aureus [15]): inactive; Ratio (Staphylococcus aureus [12]): >80 |
| CCCCCCCCCCCCCCNC(=O)[C@H](CCCCN)NC(=O)c1ccc(C(=O)N[C@@H](CCCCN)C(=O)NCCCCCCCCCCCCCC)cc1 | inactive | – | inactive | inactive | inactive | inactive | – |
| CCCCCCCCCCCCCNC(=O)[C@H](CCCCN)NC(=O)c1ccc(C(=O)N[C@@H](CCCCN)C(=O)NCCCCCCCCCCCCC)cc1 | inactive | – | inactive | inactive | 6 µg/mL (≈ 7.64 µM) | 6 µg/mL (≈ 7.64 µM) | – |
| CCCCCCCNC(=O)[C@H](CCCCN)NC(=O)c1ccc(C(=O)N[C@@H](CCCCN)C(=O)NCCCCCCC)cc1 | 6 µg/mL (≈ 9.73 µM) | – | inactive | inactive | inactive | inactive | – |
| CCCCCCCCCCCCNC(=O)[C@H](CCCCN)NC(=O)c1ccc(C(=O)N[C@@H](CCCCN)C(=O)NCCCCCCCCCCCC)cc1 | 3 µg/mL (≈ 3.96 µM) | > 250 | inactive | 12 µg/mL (≈ 15.8 µM) | 6 µg/mL (≈ 7.92 µM) | 3 µg/mL (≈ 3.96 µM) | – |
| NCCCC[C@H](NC(=O)c1ccc(C(=O)N[C@@H](CCCCN)C(=O)NCc2ccc(-c3ccccc3)cc2)cc1)C(=O)NCc1ccc(-c2ccccc2)cc1 | 3 µg/mL (≈ 3.98 µM) | > 250 | inactive | 12 µg/mL (≈ 15.9 µM) | 6 µg/mL (≈ 7.97 µM) | 3 µg/mL (≈ 3.98 µM) | – |
| CCCCCCCCCCNC(=O)[C@H](CCCCN)NC(=O)c1ccc(C(=O)N[C@@H](CCCCN)C(=O)NCCCCCCCCCC)cc1 | 3 µg/mL (≈ 4.28 µM) | 250 | 3 µg/mL (≈ 4.28 µM) | inactive | 6 µg/mL (≈ 8.56 µM) | 1.5 µg/mL (≈ 2.14 µM) | – |
| CCCCCCNC(=O)[C@H](CCCCN)NC(=O)c1ccc(C(=O)N[C@@H](CCCCN)C(=O)NCCCCCC)cc1 | inactive | – | inactive | inactive | inactive | inactive | – |
